Assay outcomes: PubChem BioAssay, Sanford-Burnham Center for Chemical Genomics
EBI2 antag: blocks human EBI2 receptor beta-arrestin signaling. AID 651636. P32249. inhibition, % at 5 µM. 360,000 tested, 0.81% active. EBI2 beta-arrestin recruitment, luminescence, 7a,25-OHC stimulated; in the data active means inhibition above about 38%;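 further: enzyme fragment complementation signal reports receptor beta-arrestin coupling in cells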
APJ ag: activates the human apelin receptor APJ | activation, % at 20 µM | P35414 | 330,000 tested, 0.11% active | CHO-K1 APJ PathHunter beta-arrestin, luminescence; 0% DMSO wells, 100% apelin | AID 2520;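 active means activation more than six SD over the plate average, tested at 20 µM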
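system = engineered CHO-K1 APJ arrestin reporter cells | input = 1000 cells per well | timing = overnight seeding, 90 min compound at 25 °C, 1 h detection | measured by = enzyme-fragment complementation luminescence | read-out = beta-arrestin recruitment to APJ as agonist activity, luminescent signal | control set = negative DMSO alone, positive Apelin-13 at 10 nM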
CCR6 antagonist: CCR6 (human) receptor antagonism. inhibition, % at 20 µM. CHO-K1 CCR6 PathHunter beta-arrestin, luminescence, CCL20-stimulated. AID 493098. 340,000 tested, 0.49% active. P51684;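 active means compounds whose inhibition of the agonist-driven luminescence signal at 20 µM reaches about 50%, limit read from the data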;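 further: cells stimulated with CCL20 at 14 nM final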
Target sequence (P51684 whole entry, looked up): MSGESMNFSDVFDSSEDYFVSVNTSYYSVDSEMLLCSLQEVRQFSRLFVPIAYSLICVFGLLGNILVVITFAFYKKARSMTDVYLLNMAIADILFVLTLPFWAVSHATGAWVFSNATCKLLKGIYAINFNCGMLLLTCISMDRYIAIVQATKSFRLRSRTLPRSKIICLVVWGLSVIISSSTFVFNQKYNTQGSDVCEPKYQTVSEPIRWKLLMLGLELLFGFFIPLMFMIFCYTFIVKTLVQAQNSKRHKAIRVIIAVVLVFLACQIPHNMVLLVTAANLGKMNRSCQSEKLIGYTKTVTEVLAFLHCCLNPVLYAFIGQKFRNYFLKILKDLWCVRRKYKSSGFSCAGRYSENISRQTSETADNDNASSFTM
APJ antag: antagonists of human APJ apelin receptor. P35414. CHO-K1 APJ beta-arrestin complementation, luminescence. inhibition, % at 20 µM. 330,000 tested, 0.32% active. AID 2521;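 active means inhibition above about 40% at 20 µM, limit read from the data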;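 further: cells challenged with 10 nM apelin-13 agonist together with compound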
CXCR6 block: inhibitors of human CXCR6 receptor; AID 602244; 360,000 tested, 0.36% active; CHO-K1 PathHunter CXCR6 beta-arrestin, luminescence; inhibition, % at 20 µM; O00574; in the data active means inhibition above about 34%, passing the limit was not always enough;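 further: antagonist mode with CXCL16 agonist at 10 nM final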
EBI2 antag conf: confirmation of human EBI2 receptor antagonists | shares compounds with EBI2 antag | 2,400 tested, 29% active | inhibition, % at 5 µM | EBI2 beta-arrestin luminescence, 7a,25-OHC antagonism;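 active means inhibition of at least 50%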
EBI2 ag: activates EBI2, counter-screen for EBI2 antagonists; shares compounds with EBI2 antag; EBI2-expressing cells, agonist mode, luminescence, 60 min; 0% vehicle, 100% 7α,25-dihydroxycholesterol control; activation, % at 5 µM; 2,400 tested, under 10 active;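 active means activation of at least 50%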
bGal counter: counter-screen for EBI2 antagonists: E. coli beta-galactosidase inhibition. 2,400 tested, 1% active. shares compounds with EBI2 antag. inhibition, % at 5 µM. purified beta-galactosidase, luminescent Galacton Star, 15 min;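 active means replicate-average signal at least 3 plate SD below neutral wells, shown as high inhibition, flagging enzyme-inhibiting false positives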;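 further: higher means stronger loss of beta-gal luminescence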
Numbers stand for hits. Compounds with a hit are over-represented: about 1.5% of the library has one in this group of screens.

Results for CSc1cc(-c2ccc(Cl)cc2)c(C(=O)NC(C)C)s1 ?
EBI2 antag: 47; APJ ag: inactive; CCR6 antagonist: inactive; APJ antag: inactive; CXCR6 block: inactive; EBI2 antag conf: inactive; EBI2 ag: inactive; bGal counter: inactive

What do the screens show for `CCOC(=O)c1c(NC(=O)CS(=O)(=O)c2cn(CC)c3ccccc23)sc2c1CCCCC2`?
EBI2 antag: 57; APJ ag: inactive; CCR6 antagonist: inactive; APJ antag: inactive; CXCR6 block: inactive; EBI2 antag conf: inactive; EBI2 ag: inactive; bGal counter: inactive

How did O=C(O)c1ccc(-n2nc(C(F)(F)F)c3c2CCCC3)cc1 do in these assays?
EBI2 antag: inactive; APJ ag: inactive; CCR6 antagonist: inactive; APJ antag: inactive; CXCR6 block: inactive

Results for CCC(=O)N1CCN(c2nnc(-c3ccccc3)c3ccccc23)CC1 ?
EBI2 antag: inactive; APJ ag: inactive; CCR6 antagonist: inactive; APJ antag: inactive; CXCR6 block: inactive

What do the screens show for `O=C(CSc1nc(Nc2ccccc2)nc(N2CCOCC2)n1)Nc1ccc(Br)cc1F`?
EBI2 antag: 46.1; APJ ag: inactive; CCR6 antagonist: inactive; APJ antag: inactive; CXCR6 block: inactive; EBI2 antag conf: inactive; EBI2 ag: inactive; bGal counter: inactive

What do the screens show for `CCCCCCSc1ccc(-c2nc3cc(C)ccn3c2NC2CCCCC2)cc1`?
EBI2 antag: inactive; APJ ag: inactive; CCR6 antagonist: inactive; APJ antag: inactive; CXCR6 block: inactive

How did CCOc1ccc(C(=O)N2CCCN(C(=O)c3ccc(OCC)cc3)CC2)cc1 do in these assays?
EBI2 antag: 45.1; APJ ag: inactive; CCR6 antagonist: inactive; APJ antag: inactive; CXCR6 block: inactive; EBI2 antag conf: inactive; EBI2 ag: inactive; bGal counter: inactive

What do the screens show for `CN(C)c1ccc(CNCc2cccnc2)cc1`?
EBI2 antag: inactive; APJ ag: inactive; CCR6 antagonist: inactive; APJ antag: inactive; CXCR6 block: inactive

Results for OC(c1ccccc1)c1nc(-c2cncnc2)cs1 (stereo unspecified) ?
EBI2 antag: inactive; CXCR6 block: inactive

Results for O=C(c1ccncc1)N1CCN(c2ccc(F)cc2)CC1 ?
EBI2 antag: inactive; APJ ag: inactive; CCR6 antagonist: inactive; APJ antag: inactive; CXCR6 block: inactive

How did COC(=O)c1cc(=O)n(Cc2ccco2)c(=Nc2ccc(F)cc2)s1 do in these assays?
EBI2 antag: inactive; APJ ag: inactive; CCR6 antagonist: inactive; APJ antag: inactive; CXCR6 block: inactive

How did COc1ccc(C(=O)N2CCN(c3ccc([N+](=O)[O-])c(-n4nc(C)cc4C)c3)CC2)cc1 do in these assays?
EBI2 antag: 59.5; APJ ag: inactive; CCR6 antagonist: inactive; APJ antag: inactive; CXCR6 block: inactive; EBI2 antag conf: inactive; EBI2 ag: inactive; bGal counter: inactive

Results for COc1ccc(-n2cc(-c3ccccc3)nc2SC)cc1 ?
EBI2 antag: 42; APJ ag: inactive; CCR6 antagonist: inactive; APJ antag: inactive; CXCR6 block: inactive; EBI2 antag conf: inactive; EBI2 ag: inactive; bGal counter: inactive

How did COc1ccc(C(=O)C2CCN(C(=O)c3ccc(OC)cc3)CC2)cc1 do in these assays?
EBI2 antag: 58.1; APJ ag: inactive; CCR6 antagonist: inactive; APJ antag: inactive; CXCR6 block: inactive; EBI2 antag conf: inactive; EBI2 ag: inactive; bGal counter: inactive

Results for COc1cc(CN2CCCCC2C(=O)Nc2ccc(Oc3ccccc3)nc2)ccc1O (stereo unspecified) ?
EBI2 antag: 86.9; APJ ag: inactive; CCR6 antagonist: inactive; APJ antag: inactive; CXCR6 block: inactive; EBI2 antag conf: 50.4; EBI2 ag: inactive; bGal counter: inactive

Results for COCCCN(Cc1ccco1)C(=O)Cn1ncc2c(=O)oc3ccc(C)cc3c21 ?
EBI2 antag: 55; APJ ag: inactive; CCR6 antagonist: inactive; APJ antag: inactive; CXCR6 block: inactive; EBI2 antag conf: inactive; EBI2 ag: inactive; bGal counter: inactive

How did CN(C)C(=O)CCc1ccc2c3c([nH]c2c1)[C@]1(CCc2ccccc2)[C@@H](C(=O)N2CCCCC2)C[C@H](CC(=O)NCc2cccc(C(F)(F)F)c2)C(=O)N1CC3 do in these assays?
EBI2 antag: 42; CCR6 antagonist: inactive; CXCR6 block: inactive; EBI2 antag conf: inactive; EBI2 ag: inactive; bGal counter: inactive

Results for O=C(CCCOc1ccccc1)N1CCN(S(=O)(=O)c2cccs2)CC1 ?
EBI2 antag: inactive; APJ ag: inactive; CCR6 antagonist: inactive; APJ antag: inactive; CXCR6 block: inactive

What do the screens show for `COC(=O)c1cc(=O)n(Cc2ccc(F)cc2)c(=Nc2ccccc2)s1`?
EBI2 antag: 59.9; APJ ag: inactive; CCR6 antagonist: inactive; APJ antag: inactive; CXCR6 block: inactive; EBI2 antag conf: 61.8; EBI2 ag: inactive; bGal counter: inactive

Results for CCOc1ccc(S(=O)(=O)Nc2cccc(C(=O)NCC(c3ccc(OC)cc3)N3CCOCC3)c2)cc1 (stereo unspecified) ?
EBI2 antag: inactive; APJ ag: inactive; CCR6 antagonist: inactive; APJ antag: inactive; CXCR6 block: inactive

Results for O=C(Cc1ccccc1)NC(=S)Nc1ccc2oc(-c3ccccc3F)nc2c1 ?
EBI2 antag: 39; APJ ag: inactive; CCR6 antagonist: inactive; APJ antag: inactive; CXCR6 block: inactive; EBI2 antag conf: inactive; EBI2 ag: inactive; bGal counter: inactive

How did CC1(c2nnc(-c3cccc(Cl)c3)o2)CC(c2ccccc2Br)=NO1 (stereo unspecified) do in these assays?
EBI2 antag: inactive; APJ ag: inactive; CCR6 antagonist: inactive; APJ antag: inactive; CXCR6 block: inactive

What do the screens show for `COC(=O)c1cccc(NC(=O)c2ccc3c(c2)C(=O)N(CC2CCCO2)C3=O)c1` (stereo unspecified)?
EBI2 antag: 44; APJ ag: inactive; CCR6 antagonist: inactive; APJ antag: inactive; CXCR6 block: inactive; EBI2 antag conf: inactive; EBI2 ag: inactive; bGal counter: inactive

Results for COc1cc(NC(=O)CSCC(=O)Nc2cc(OC)cc(OC)c2)cc(OC)c1 ?
APJ ag: inactive; CCR6 antagonist: inactive; APJ antag: inactive

Results for O=c1c2ccccc2oc2cc(OCc3cccc(F)c3)cc(O)c12 ?
EBI2 antag: inactive; APJ ag: inactive; CCR6 antagonist: inactive; APJ antag: inactive; CXCR6 block: inactive

How did COc1cccc(NC(=O)c2ccc3c(c2)C(=O)N(CC2CCCO2)C3=O)c1 (stereo unspecified) do in these assays?
EBI2 antag: 60; APJ ag: inactive; CCR6 antagonist: inactive; APJ antag: inactive; CXCR6 block: inactive; EBI2 antag conf: inactive; EBI2 ag: inactive; bGal counter: inactive

How did CC(C)(C)Nc1ncnc2sc(-c3ccccc3)cc12 do in these assays?
EBI2 antag: 73; APJ ag: inactive; CCR6 antagonist: inactive; APJ antag: inactive; CXCR6 block: inactive; EBI2 antag conf: inactive; EBI2 ag: inactive; bGal counter: inactive

Results for O=C(c1cccnc1)c1ncc(C(F)(F)F)cc1Cl ?
EBI2 antag: inactive; APJ ag: inactive; CCR6 antagonist: inactive; APJ antag: inactive; CXCR6 block: inactive
